Measurements taken from ChEMBL document CHEMBL6134774, “Novel benzenesulfonamides containing a dual triazole moiety with selective carbonic anhydrase inhibition and anticancer activity” (RSC Med Chem, 2025).

Legend:
Carbonic anhydrase 9 = Carbonic anhydrase 9 (Homo sapiens, UniProt Q16790); assay: Inhibition of human CA9 assessed as inhibition constant
How it was run: (§1)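 Esterase activity of the hCA isoform was followed spectrophotometrically by Verpoorte's method, as the rise in absorbance at 348 nm with p-nitrophenyl acetate as substrate. Increasing inhibitor concentrations were incubated with the substrate, from 1 mg mL−1 DMSO stocks, to derive KI. Results are means of triplicate assays ± SEM.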

Carbonic anhydrase 12 = Carbonic anhydrase 12 (Homo sapiens, UniProt O43570); assay: Inhibition of human CA12 assessed as inhibition constant; how it was run: as §1
Sequence of Carbonic anhydrase 12 (O43570 whole entry): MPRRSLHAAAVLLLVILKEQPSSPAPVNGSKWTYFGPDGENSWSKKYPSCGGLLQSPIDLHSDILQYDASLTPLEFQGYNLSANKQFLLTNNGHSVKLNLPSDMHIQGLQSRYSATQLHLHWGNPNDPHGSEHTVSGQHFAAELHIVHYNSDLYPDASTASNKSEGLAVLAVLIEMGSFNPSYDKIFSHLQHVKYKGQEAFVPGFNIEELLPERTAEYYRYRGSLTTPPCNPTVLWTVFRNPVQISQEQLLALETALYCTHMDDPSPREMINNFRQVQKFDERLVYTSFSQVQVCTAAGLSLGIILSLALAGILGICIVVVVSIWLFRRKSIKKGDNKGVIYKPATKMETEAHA

L929 = assay: Cytotoxicity against mouse L929 cells assessed as cell viability measured after 48 hrs by MTT assay; details: L929, 48 h
Hep 3B2 = assay: Cytotoxicity against human Hep3B cells assessed as cell viability measured after 48 hrs by MTT assay
A549 = assay: Cytotoxicity against human A549 cells assessed as cell viability measured after 48 hrs by MTT assay; details: A549, 48 h

Compound | Ki (Carbonic anhydrase 9) [µM] | Ki (Carbonic anhydrase 12) [µM] | IC50 (L929) [µM] | IC50 (Hep 3B2) [µM] | IC50 (A549) [µM]
CCCCCCCO/N=C(/C)c1nnn(-c2ccc(S(N)(=O)=O)cc2)c1C | 0.196 | 0.117 |  |  | 
O=c1[nH]cc(F)c(=O)[nH]1 [FLUOROURACIL] |  |  | 14 | 60.6 | 100
